According to ChEMBL document CHEMBL5346913, “C-glycosides analogues of the okadaic acid central fragment exert neuroprotection via restoration of PP2A-phosphatase activity: A rational design of potential drugs for Alzheimer's disease targeting tauopathies” (Eur J Med Chem, 2023):
Calls of active or inactive are those of the source. The calls are words filed in the database; no cut-off is given here.

Legend:
Cortical neurone = assay: Neuroprotective activity against glutamate-induced excitotoxicity in rat cortical neurons assessed as protection against cell damage at 1 uM preincubated with compound for 24 hrs followed by glutamate addition and measured after 20 hrs by MTT assay relative to control; format: functional; conditions: time 44 hrs
SH-SY5Y [1] = assay: Activation of PP2A in human SH-SY5Y cells assessed as restoration of okadaic acid-induced phosphatase activity inhibition at 1 uM preincubated with compound for 24 hrs followed by okadaic acid addition and measured after 18 hrs by pNPP method; format: cell-based; conditions: time 42.0 hrs
How it was run: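 SH-SY5Y cells (MEM/F12, 10% FBS, 70000 cells/well) preincubated 24 h with compound, then exposed to OA 15 nM plus compound 1 μM for 18 h; phosphatase activity by pNPP method, normalized to untreated control; mean ± SEM, at least 4 independent experiments.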

SH-SY5Y [2] = assay: Neuroprotective activity against cytostatin-induced cytotoxicity in human SH-SY5Y cells assessed as protection against cell death at 1 uM […] by MTT assay relative to control; format: functional
SH-SY5Y [3] = assay: Activation of PP2A in human SH-SY5Y cells assessed as restoration of cytostatin-induced phosphatase activity inhibition at 1 uM preincubated with compound for 24 hrs followed by okadaic acid addition and measured after 18 hrs by pNPP method; format: cell-based; conditions: filed as activator, time 42.0 hrs, in the assay text read “followed by cytostatin addition” for “followed by okadaic acid addition”
How it was run: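 Cells were SH-SY5Y (70000/well), preincubated 24 h with compound, then given cytostatin 2 μM plus compound 1 μM for 18 h; pNPP-measured phosphatase activity normalized to untreated control; mean ± SEM, at least 3 independent experiments.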

SH-SY5Y [4] = assay: Neuroprotective activity against rotenone/oligomycin-induced oxidative stress in human SH-SY5Y cells assessed as protection against cell death at 1 uM incubated for 20 to 24 hrs by MTT assay relative to control; conditions: time 20-24 hrs
SH-SY5Y [5] = assay: Neuroprotective activity against okadaic acid-induced cytotoxicity in human SH-SY5Y cells assessed as protection against cell death at 1 uM incubated for 24 hrs by MTT assay relative to control; format: functional
How it was run: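 SH-SY5Y cells were pre-incubated 24 h with compound at 1 μM, then co-incubated with okadaic acid 20 nM for 20 h. Viability was read by MTT reduction. Results are % protection relative to okadaic acid-treated cells without compound, as mean ± SEM of at least 4 independent experiments.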

Mus musculus = assay: Cognitive enhancing effect in LPS-induced mouse model of cognitive impairment assessed as fold change in time exploring the new object at 10 mg/ml, ip by object recognition test; format: functional
How it was run: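 Mice injected i.p. with LPS 1 mg/mL and co-injected i.p. with compound 10 mg/mL; object recognition test: day 1 arena familiarization, day 2 two identical objects, day 3 one replaced by an object differing in shape and size; exploration recorded 10 min; new vs old object exploration time compared; mean ± SEM.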

[6] = target: Glycogen synthase kinase-3 beta (Homo sapiens) (UniProt P49841); assay: Inhibition of okadaic-acid induced GSK-3beta hyperphosphorylation at Ser9 residue in human SH-SY5Y cells at 0.1 uM preincubated with compound for 24 hrs followed by okadaic acid addition and measured after 20 hrs by Western blot analysis; format: cell-based; conditions: time 44.0 hrs
Chain of Glycogen synthase kinase-3 beta (Homo sapiens) (P49841 whole entry, looked up): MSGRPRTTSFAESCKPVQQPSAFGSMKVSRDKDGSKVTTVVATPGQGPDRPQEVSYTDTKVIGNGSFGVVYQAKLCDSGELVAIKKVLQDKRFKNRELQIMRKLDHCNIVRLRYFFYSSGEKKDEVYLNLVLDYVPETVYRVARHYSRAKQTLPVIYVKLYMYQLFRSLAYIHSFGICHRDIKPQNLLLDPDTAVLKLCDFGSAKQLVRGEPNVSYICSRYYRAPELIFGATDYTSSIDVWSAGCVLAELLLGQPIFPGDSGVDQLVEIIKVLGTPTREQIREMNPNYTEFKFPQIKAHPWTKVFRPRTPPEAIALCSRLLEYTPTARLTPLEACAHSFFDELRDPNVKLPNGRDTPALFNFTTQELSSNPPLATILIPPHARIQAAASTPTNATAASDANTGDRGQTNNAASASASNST
How it was run: (§1)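 After 24 h preincubation with compound 0.1 μM, SH-SY5Y cells incubated 20 h with OA 20 nM plus compound; western blot for pTau (Ser202/Thr205) and pGSK-3β (Ser9); mean ± SEM of at least 3 independent experiments.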

HEK293T [7] = assay: Activation of GFP-tagged PP2A-B56alpha (unknown origin) transfected in HEK293T cells using K-R-pT-I-R-R peptide as substrate assessed as recovery of OA-induced PP2A inhibition by measuring increase in substrate phospho hydrolysis at 1 uM measured at 15 to 30 mins by Malachite green method; format: cell-based; conditions: Homo sapiens, filed as activator, time 15-30 min
[8] = target: Microtubule-associated protein tau (Homo sapiens) (UniProt P10636); assay: Inhibition of okadaic-acid induced tau hyperphosphorylation at Ser202/Thr205 residues in human SH-SY5Y cells at 0.1 uM preincubated with compound for 24 hrs followed by okadaic acid addition and measured after 20 hrs by Western blot analysis; format: cell-based; conditions: time 44.0 hrs; how it was run: as §1
Chain of Microtubule-associated protein tau (Homo sapiens) (P10636 whole entry): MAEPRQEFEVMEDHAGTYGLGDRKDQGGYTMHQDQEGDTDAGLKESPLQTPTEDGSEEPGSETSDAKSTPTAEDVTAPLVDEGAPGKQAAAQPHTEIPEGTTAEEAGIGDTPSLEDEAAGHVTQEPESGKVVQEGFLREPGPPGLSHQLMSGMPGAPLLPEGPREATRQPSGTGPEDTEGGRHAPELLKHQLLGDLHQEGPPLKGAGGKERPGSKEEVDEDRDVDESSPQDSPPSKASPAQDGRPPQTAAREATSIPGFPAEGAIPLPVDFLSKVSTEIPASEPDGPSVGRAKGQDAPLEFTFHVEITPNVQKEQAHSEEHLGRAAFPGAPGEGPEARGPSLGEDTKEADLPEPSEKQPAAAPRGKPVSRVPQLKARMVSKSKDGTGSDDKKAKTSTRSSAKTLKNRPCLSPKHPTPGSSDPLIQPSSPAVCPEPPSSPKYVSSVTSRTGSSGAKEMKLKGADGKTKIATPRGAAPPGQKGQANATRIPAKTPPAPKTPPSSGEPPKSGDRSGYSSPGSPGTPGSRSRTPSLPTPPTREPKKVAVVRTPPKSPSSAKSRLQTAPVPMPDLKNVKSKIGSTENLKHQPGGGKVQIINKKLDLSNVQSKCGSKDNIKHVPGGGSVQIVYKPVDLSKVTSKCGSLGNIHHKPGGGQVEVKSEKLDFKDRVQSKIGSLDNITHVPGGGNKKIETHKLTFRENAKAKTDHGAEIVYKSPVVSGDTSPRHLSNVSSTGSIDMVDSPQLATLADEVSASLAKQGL

HEK293T [9] = assay: Activation of GFP-tagged PP2A-B55alpha (unknown origin) transfected in HEK293T cells using K-R-pT-I-R-R peptide as substrate assessed as recovery of OA-induced PP2A inhibition by measuring increase in substrate phospho hydrolysis at 1 uM measured at 15 to 30 mins by Malachite green method; format: cell-based; conditions: Homo sapiens, filed as activator, time 15-30 min
[10] = Permeability of the compound in porcine brain by spectrophotometry based PAMPA-BBB assay; conditions: pig

Compound: OC[C@H](O)C[C@@H]1C=C[C@@H]2OC(c3ccccc3)OC[C@H]2O1 (some centres not stated)
- Activity (Cortical neurone): 29%
- Activity (SH-SY5Y [1]; filed as activator): Active
- Activity (SH-SY5Y [2]): 21%
- Activity (SH-SY5Y [3]): Active
- Activity (SH-SY5Y [4]): 10%
- Activity (SH-SY5Y [5]): 40%

Compound: C=CC[C@@H]1C=C[C@@H]2OC(C)(C)OC[C@H]2O1
- Activity (Cortical neurone): 8%
- Activity (SH-SY5Y [2]): 50%
- Activity (SH-SY5Y [4]): 63%
- Activity (SH-SY5Y [5]): 50%

Compound: CC12CC3CC(C)(C1)CC(N)(C3)C2 [MEMANTINE]
- Activity (Cortical neurone): 22%
- Activity (SH-SY5Y [2]): 57%
- Activity (SH-SY5Y [5]): 60%

Compound: CC1(C)OC[C@H]2O[C@H](C[C@H](O)CO)C=C[C@@H]2O1
- fold change (FC) (Mus musculus): 2.4
- Activity (Cortical neurone): 20%
- Activity (SH-SY5Y [1]; filed as activator): Active
- inhibition [6]: Active
- Activity (HEK293T [7]): Active
- inhibition [8]: Active
- Activity (SH-SY5Y [2]): 64%
- Activity (SH-SY5Y [3]): Active
- Activity (HEK293T [9]): Active
- permeability [10]: Permeable
- Activity (SH-SY5Y [4]): 16%
- Activity (SH-SY5Y [5]): 72%

Compound: C=CC[C@@H]1C=C[C@H](O)[C@@H](CO)O1
- Activity (Cortical neurone): 15%
- Activity (SH-SY5Y [2]): 45%
- Activity (SH-SY5Y [3]): Active
- Activity (SH-SY5Y [4]): 30%
- Activity (SH-SY5Y [5]): 72%

Compound: O=C(OCCC[C@@H]1C=C[C@@H]2OC(c3ccccc3)OC[C@H]2O1)c1ccccc1 (some centres not stated)
- Activity (Cortical neurone): 8%
- Activity (SH-SY5Y [1]): inactive
- Activity (SH-SY5Y [2]): 47%
- Activity (SH-SY5Y [4]): 7%
- Activity (SH-SY5Y [5]): 72%

Compound: CC1(C)OC[C@H]2O[C@H](C[C@@H](O)CO)C=C[C@@H]2O1
- Activity (Cortical neurone): 15%
- Activity (SH-SY5Y [2]): 56%
- Activity (SH-SY5Y [3]): Active
- Activity (SH-SY5Y [4]): 24%
- Activity (SH-SY5Y [5]): 45%

Compound: OCCC[C@@H]1C=C[C@@H]2OC(c3ccccc3)OC[C@H]2O1 (some centres not stated)
- Activity (Cortical neurone): 12%
- Activity (SH-SY5Y [2]): 52%
- Activity (SH-SY5Y [4]): 29%
- Activity (SH-SY5Y [5]): 82%

Compound: C=CC[C@@H]1C=C[C@H](OC(C)=O)[C@@H](COC(C)=O)O1
- Activity (Cortical neurone): 19%
- Activity (SH-SY5Y [2]): 47%
- Activity (SH-SY5Y [4]): 23%
- Activity (SH-SY5Y [5]): 84%

Compound: CC1(C)OC[C@H]2O[C@H](CCCO)C=C[C@@H]2O1
- Activity (Cortical neurone): 6%
- Activity (SH-SY5Y [2]): 45%
- Activity (SH-SY5Y [4]): 5%
- Activity (SH-SY5Y [5]): 81%

Compound: C=CC[C@@H]1C=C[C@@H]2OC(c3ccccc3)OC[C@H]2O1 (some centres not stated)
- Activity (Cortical neurone): 15%
- Activity (SH-SY5Y [2]): 49%
- Activity (SH-SY5Y [4]): 26%
- Activity (SH-SY5Y [5]): 80%

Compound: O=C(OCCC[C@@H]1C=C[C@H](O)[C@@H](CO)O1)c1ccccc1
- Activity (Cortical neurone): 17%
- Activity (SH-SY5Y [1]): inactive
- Activity (SH-SY5Y [2]): 1%
- Activity (SH-SY5Y [4]): 3%
- Activity (SH-SY5Y [5]): 20%

Compound: OC[C@@H](O)C[C@@H]1C=C[C@@H]2OC(c3ccccc3)OC[C@H]2O1 (some centres not stated)
- Activity (Cortical neurone): 13%
- Activity (SH-SY5Y [2]): 54%
- Activity (SH-SY5Y [3]): Active
- Activity (SH-SY5Y [4]): 27%
- Activity (SH-SY5Y [5]): 73%

Compound: COc1ccc2[nH]cc(CCNC(C)=O)c2c1 [MELATONIN]
- Activity (SH-SY5Y [4]): 28%

Compound: CC1(C)OC[C@H]2O[C@H](CCCOC(=O)c3ccccc3)C=C[C@@H]2O1
- Activity (Cortical neurone): 17%
- Activity (SH-SY5Y [1]): inactive
- Activity (SH-SY5Y [2]): 37%
- Activity (SH-SY5Y [4]): 15%
- Activity (SH-SY5Y [5]): 69%
